According to ChEMBL document CHEMBL1122821, “Synthesis and some pharmacological properties of 18 potent O-alkyltyrosine-substituted antagonists of the vasopressor responses to arginine-vasopressin” (J Med Chem, 1985):

Columns and labels:
Rattus norvegicus [1] = species on record: Rattus norvegicus; experiment: In vitro anti-oxytocic potency was evaluated in the absence of Mg2+; type: functional; conditions: read-out: pA2 (converted)
Summary of the method: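 Isolated rat uterus in medium containing no Mg2+. USP posterior pituitary reference standard used as agonist. In vitro pA2 values were derived as in Bankowski et al.; means ± SE.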

Rattus norvegicus [2] = species on record: Rattus norvegicus; experiment: In vitro anti-oxytocic potency was evaluated in the presence of 0.5 mM of Mg2+; type: functional; conditions: read-out: pA2 (converted)
Summary of the method: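 Isolated rat uterus in medium containing 0.5 mM Mg2+. USP posterior pituitary reference standard used as agonist. In vitro pA2 values were derived as in Bankowski et al.; means ± SE.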

Rattus norvegicus [3] = experiment: In vivo anti-vasopressor activity measured as the negative logarithm of the effective dose / the estimated volume of distribution (67 mL/kg); type: ADME, organism-based; conditions: read-out: pA2 (converted)
Summary of the method: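 Rats treated with phenoxybenzamine under urethane anesthesia. Pressor responses to the USP posterior pituitary standard were given intravenously. Effective dose (nmol/kg) was interpolated on a log scale; means ± SE of at least four estimates. pA2 = −log(effective dose / 67 mL/kg).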

Rattus norvegicus [4] = experiment: In vivo antidiuretic activity in rats under ethanol anesthesia.; type: functional, Urine
Summary of the method: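 Rats under ethanol anesthesia, with the USP posterior pituitary reference standard as reference. Agonistic activity is expressed in units per milligram.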

Row | SMILES | Kb (Rattus norvegicus [1]) [nM] | Kb (Rattus norvegicus [2]) [nM] | Kb (Rattus norvegicus [3]) [nM] | Activity (Rattus norvegicus [4]) [units/mg]
1 | CCOc1ccc(C[C@@H]2NC(=O)CC(C)(C)SSC[C@@H](C(=O)N3CCC[C@H]3C(=O)N[C@@H](CCCN=C(N)N)C(=O)NCC(N)=O)NC(=O)[C@H](CC(N)=O)NC(=O)[C@H](C(C)C)NC(=O)[C@H](Cc3ccccc3)NC2=O)cc1 [listing 1 of 2 here] | 2.29 | 21.9 | 8.51 | 
2 | CCOc1ccc(C[C@@H]2NC(=O)CC(C)(C)SSC[C@@H](C(=O)N3CCC[C@H]3C(=O)N[C@@H](CCCN=C(N)N)C(=O)NCC(N)=O)NC(=O)[C@H](CC(N)=O)NC(=O)[C@H](C(C)C)NC(=O)[C@H](Cc3ccccc3)NC2=O)cc1 [listing 2 of 2 here] |  |  |  | 0.62
3 | COc1ccc(C[C@@H]2NC(=O)CC(C)(C)SSC[C@@H](C(=O)N3CCC[C@H]3C(=O)N[C@@H](CCCN=C(N)N)C(=O)NCC(N)=O)NC(=O)[C@H](CC(N)=O)NC(=O)[C@H](C(C)C)NC(=O)[C@H](Cc3ccccc3)NC2=O)cc1 [listing 1 of 2 here] | 3.72 | 12.6 | 4.37 | 
4 | COc1ccc(C[C@@H]2NC(=O)CC(C)(C)SSC[C@@H](C(=O)N3CCC[C@H]3C(=O)N[C@@H](CCCN=C(N)N)C(=O)NCC(N)=O)NC(=O)[C@H](CC(N)=O)NC(=O)[C@H](C(C)C)NC(=O)[C@H](Cc3ccccc3)NC2=O)cc1 [listing 2 of 2 here] |  |  |  | 2.9
5 | CCOc1ccc(C[C@@H]2NC(=O)CC(C)(C)SSC[C@@H](C(=O)N3CCC[C@H]3C(=O)N[C@H](CCCN=C(N)N)C(=O)NCC(N)=O)NC(=O)[C@H](CC(N)=O)NC(=O)[C@H](C(C)C)NC(=O)[C@H](Cc3ccccc3)NC2=O)cc1 [listing 1 of 2 here] | 15.1 | 26.9 | 3.47 | 
6 | CCOc1ccc(C[C@@H]2NC(=O)CC(C)(C)SSC[C@@H](C(=O)N3CCC[C@H]3C(=O)N[C@H](CCCN=C(N)N)C(=O)NCC(N)=O)NC(=O)[C@H](CC(N)=O)NC(=O)[C@H](C(C)C)NC(=O)[C@H](Cc3ccccc3)NC2=O)cc1 [listing 2 of 2 here] |  |  |  | 0.2
7 | CCOc1ccc(C[C@@H]2NC(=O)CC(CC)(CC)SSC[C@@H](C(=O)N3CCC[C@H]3C(=O)N[C@H](CCCN=C(N)N)C(=O)NCC(N)=O)NC(=O)[C@H](CC(N)=O)NC(=O)[C@H](C(C)C)NC(=O)[C@H](Cc3ccccc3)NC2=O)cc1 [listing 1 of 2 here] | 10.5 | 12.9 | 6.46 | 
8 | CCOc1ccc(C[C@@H]2NC(=O)CC(CC)(CC)SSC[C@@H](C(=O)N3CCC[C@H]3C(=O)N[C@H](CCCN=C(N)N)C(=O)NCC(N)=O)NC(=O)[C@H](CC(N)=O)NC(=O)[C@H](C(C)C)NC(=O)[C@H](Cc3ccccc3)NC2=O)cc1 [listing 2 of 2 here] |  |  |  | 0.07
9 | CCC1(CC)CC(=O)N[C@@H](Cc2ccc(OC)cc2)C(=O)N[C@@H](Cc2ccccc2)C(=O)N[C@@H](C(C)C)C(=O)N[C@@H](CC(N)=O)C(=O)N[C@H](C(=O)N2CCC[C@H]2C(=O)N[C@H](CCCN=C(N)N)C(=O)NCC(N)=O)CSS1 [listing 1 of 2 here] | 18.6 | 11.7 | 4.47 | 
10 | CCC1(CC)CC(=O)N[C@@H](Cc2ccc(OC)cc2)C(=O)N[C@@H](Cc2ccccc2)C(=O)N[C@@H](C(C)C)C(=O)N[C@@H](CC(N)=O)C(=O)N[C@H](C(=O)N2CCC[C@H]2C(=O)N[C@H](CCCN=C(N)N)C(=O)NCC(N)=O)CSS1 [listing 2 of 2 here] |  |  |  | 0.11
11 | CCOc1ccc(C[C@@H]2NC(=O)CC(CC)(CC)SSC[C@@H](C(=O)N3CCC[C@H]3C(=O)N[C@@H](CCCN=C(N)N)C(=O)NCC(N)=O)NC(=O)[C@H](CC(N)=O)NC(=O)[C@H](CCC(N)=O)NC(=O)[C@H](Cc3ccccc3)NC2=O)cc1 [listing 1 of 2 here] | 3.72 | 10 | 3.47 | 
12 | CCOc1ccc(C[C@@H]2NC(=O)CC(CC)(CC)SSC[C@@H](C(=O)N3CCC[C@H]3C(=O)N[C@@H](CCCN=C(N)N)C(=O)NCC(N)=O)NC(=O)[C@H](CC(N)=O)NC(=O)[C@H](CCC(N)=O)NC(=O)[C@H](Cc3ccccc3)NC2=O)cc1 [listing 2 of 2 here] |  |  |  | 0.035
13 | COc1ccc(C[C@@H]2NC(=O)CC(C)(C)SSC[C@@H](C(=O)N3CCC[C@H]3C(=O)N[C@H](CCCN=C(N)N)C(=O)NCC(N)=O)NC(=O)[C@H](CC(N)=O)NC(=O)[C@H](CCC(N)=O)NC(=O)[C@H](Cc3ccccc3)NC2=O)cc1 | 24.5 | 57.5 | 11 | 3.5
14 | CCOc1ccc(C[C@@H]2NC(=O)CC(C)(C)SSC[C@@H](C(=O)N3CCC[C@H]3C(=O)N[C@@H](CCCN=C(N)N)C(=O)NCC(N)=O)NC(=O)[C@H](CC(N)=O)NC(=O)[C@H](CCC(N)=O)NC(=O)[C@H](Cc3ccccc3)NC2=O)cc1 [listing 1 of 2 here] | 7.59 | 44.7 | 3.98 | 
15 | CCOc1ccc(C[C@@H]2NC(=O)CC(C)(C)SSC[C@@H](C(=O)N3CCC[C@H]3C(=O)N[C@@H](CCCN=C(N)N)C(=O)NCC(N)=O)NC(=O)[C@H](CC(N)=O)NC(=O)[C@H](CCC(N)=O)NC(=O)[C@H](Cc3ccccc3)NC2=O)cc1 [listing 2 of 2 here] |  |  |  | 0.59
16 | COc1ccc(C[C@@H]2NC(=O)CC(C)(C)SSC[C@@H](C(=O)N3CCC[C@H]3C(=O)N[C@H](CCCN=C(N)N)C(=O)NCC(N)=O)NC(=O)[C@H](CC(N)=O)NC(=O)[C@H](C(C)C)NC(=O)[C@H](Cc3ccccc3)NC2=O)cc1 [listing 1 of 2 here] | 31.6 | 21.4 | 14.5 | 
17 | COc1ccc(C[C@@H]2NC(=O)CC(C)(C)SSC[C@@H](C(=O)N3CCC[C@H]3C(=O)N[C@H](CCCN=C(N)N)C(=O)NCC(N)=O)NC(=O)[C@H](CC(N)=O)NC(=O)[C@H](C(C)C)NC(=O)[C@H](Cc3ccccc3)NC2=O)cc1 [listing 2 of 2 here] |  |  |  | 3.2
18 | CCOc1ccc(C[C@@H]2NC(=O)CC(CC)(CC)SSC[C@@H](C(=O)N3CCC[C@H]3C(=O)N[C@@H](CCCN=C(N)N)C(=O)NCC(N)=O)NC(=O)[C@H](CC(N)=O)NC(=O)[C@H](C(C)C)NC(=O)[C@H](Cc3ccccc3)NC2=O)cc1 [listing 1 of 2 here] | 7.41 | 37.2 | 3.8 | 
19 | CCOc1ccc(C[C@@H]2NC(=O)CC(CC)(CC)SSC[C@@H](C(=O)N3CCC[C@H]3C(=O)N[C@@H](CCCN=C(N)N)C(=O)NCC(N)=O)NC(=O)[C@H](CC(N)=O)NC(=O)[C@H](C(C)C)NC(=O)[C@H](Cc3ccccc3)NC2=O)cc1 [listing 2 of 2 here] |  |  |  | 0.1
20 | CCC1(CC)CC(=O)N[C@@H](Cc2ccc(OC)cc2)C(=O)N[C@@H](Cc2ccccc2)C(=O)N[C@@H](C(C)C)C(=O)N[C@@H](CC(N)=O)C(=O)N[C@H](C(=O)N2CCC[C@H]2C(=O)N[C@@H](CCCN=C(N)N)C(=O)NCC(N)=O)CSS1 [listing 1 of 2 here] | 2.57 | 11.7 | 5.13 | 
21 | CCC1(CC)CC(=O)N[C@@H](Cc2ccc(OC)cc2)C(=O)N[C@@H](Cc2ccccc2)C(=O)N[C@@H](C(C)C)C(=O)N[C@@H](CC(N)=O)C(=O)N[C@H](C(=O)N2CCC[C@H]2C(=O)N[C@@H](CCCN=C(N)N)C(=O)NCC(N)=O)CSS1 [listing 2 of 2 here] |  |  |  | 0.24
22 | CCOc1ccc(C[C@@H]2NC(=O)CC(CC)(CC)SSC[C@@H](C(=O)N3CCC[C@H]3C(=O)N[C@H](CCCN=C(N)N)C(=O)NCC(N)=O)NC(=O)[C@H](CC(N)=O)NC(=O)[C@H](CCC(N)=O)NC(=O)[C@H](Cc3ccccc3)NC2=O)cc1 [listing 1 of 2 here] | 70.8 | 28.8 | 4.68 | 
23 | CCOc1ccc(C[C@@H]2NC(=O)CC(CC)(CC)SSC[C@@H](C(=O)N3CCC[C@H]3C(=O)N[C@H](CCCN=C(N)N)C(=O)NCC(N)=O)NC(=O)[C@H](CC(N)=O)NC(=O)[C@H](CCC(N)=O)NC(=O)[C@H](Cc3ccccc3)NC2=O)cc1 [listing 2 of 2 here] |  |  |  | 0.0003
24 | CCC1(CC)CC(=O)N[C@@H](Cc2ccc(OC)cc2)C(=O)N[C@@H](Cc2ccccc2)C(=O)N[C@@H](CCC(N)=O)C(=O)N[C@@H](CC(N)=O)C(=O)N[C@H](C(=O)N2CCC[C@H]2C(=O)N[C@@H](CCCN=C(N)N)C(=O)NCC(N)=O)CSS1 [listing 1 of 2 here] | 11 | 6.46 | 2.95 | 
25 | CCC1(CC)CC(=O)N[C@@H](Cc2ccc(OC)cc2)C(=O)N[C@@H](Cc2ccccc2)C(=O)N[C@@H](CCC(N)=O)C(=O)N[C@@H](CC(N)=O)C(=O)N[C@H](C(=O)N2CCC[C@H]2C(=O)N[C@@H](CCCN=C(N)N)C(=O)NCC(N)=O)CSS1 [listing 2 of 2 here] |  |  |  | 0.066
26 | CCC1(CC)CC(=O)N[C@@H](Cc2ccc(OC)cc2)C(=O)N[C@@H](Cc2ccccc2)C(=O)N[C@@H](CCC(N)=O)C(=O)N[C@@H](CC(N)=O)C(=O)N[C@H](C(=O)N2CCC[C@H]2C(=O)NC(CCCN=C(N)N)C(=O)NCC(N)=O)CSS1 (stereo in doubt) [listing 1 of 2 here] | 19.1 | 7.94 | 2.69 | 
27 | CCC1(CC)CC(=O)N[C@@H](Cc2ccc(OC)cc2)C(=O)N[C@@H](Cc2ccccc2)C(=O)N[C@@H](CCC(N)=O)C(=O)N[C@@H](CC(N)=O)C(=O)N[C@H](C(=O)N2CCC[C@H]2C(=O)NC(CCCN=C(N)N)C(=O)NCC(N)=O)CSS1 (stereo in doubt) [listing 2 of 2 here] |  |  |  | 0.019
28 | CCOc1ccc(C[C@@H]2NC(=O)CC(C)(C)SSC[C@@H](C(=O)N3CCC[C@H]3C(=O)NC(CCCN=C(N)N)C(=O)NCC(N)=O)NC(=O)[C@H](CC(N)=O)NC(=O)[C@H](CCC(N)=O)NC(=O)[C@H](Cc3ccccc3)NC2=O)cc1 (stereo in doubt) [listing 1 of 2 here] | 14.1 | 38.9 | 5.37 | 
29 | CCOc1ccc(C[C@@H]2NC(=O)CC(C)(C)SSC[C@@H](C(=O)N3CCC[C@H]3C(=O)NC(CCCN=C(N)N)C(=O)NCC(N)=O)NC(=O)[C@H](CC(N)=O)NC(=O)[C@H](CCC(N)=O)NC(=O)[C@H](Cc3ccccc3)NC2=O)cc1 (stereo in doubt) [listing 2 of 2 here] |  |  |  | 0.23
